Data published in ChEMBL document CHEMBL2311261, “Biocatalytic synthesis, structural elucidation, antioxidant capacity and tyrosinase inhibition activity of long chain fatty acid acylated derivatives of phloridzin and isoquercitrin” (Bioorg Med Chem, 2013).

How the values were obtained:
[1] = tested on: Radical scavenging activity; assay: Antioxidant activity assessed as DPPH radical scavenging activity; type: functional
Outline: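 Test compounds at a series of concentrations in DMSO/chloroform/methanol (1:8:4), mixed 1:1 (v/v) with 0.2 mM DPPH and incubated 30 min at 25 °C. Absorbance read at 520 nm from 0 s and every 300 s until plateau. Run in triplicate.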

[2] = Antioxidant activity assessed as Trolox equivalents of 0.001 mmol/L solution by ORAC assay; type: functional
[3] = Antioxidant activity assessed as Trolox equivalents of 1 mmol/L solution by FRAP assay; type: functional
Outline: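 FRAP reagent made daily from 300 mmol l⁻¹ acetate buffer (pH 3.6), 10 mmol l⁻¹ TPTZ and 20 mmol l⁻¹ FeCl3 (10:1:1). Trolox calibration 50–1000 μmol l⁻¹. Result given as Trolox equivalents of a 1 mmol l⁻¹ solution. Run in triplicate.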

[4] = tested on: tyrosinase (Agaricus bisporus); assay: Inhibition of mushroom tyrosinase using L-DOPA substrate at 10 uM
[5] = tested on: tyrosinase (Agaricus bisporus); assay: Inhibition of mushroom tyrosinase using L-DOPA substrate at 100 uM
[6] = tested on: tyrosinase (Agaricus bisporus); assay: Inhibition of mushroom tyrosinase using L-DOPA substrate at 1000 uM
[7] = Antioxidant activity assessed as Trolox equivalents of 0.01 mmol/L solution by ORAC assay; type: functional

IC50 [1]	inhibition [4]	inhibition [5]	inhibition [6]	SMILES	Activity [2]	Activity [3]	Activity [7]
38.2 µM	38.9%	47.5%	62.4%	CCCCCCCC/C=C\CCCCCCCC(=O)OC[C@H]1O[C@@H](Oc2c(-c3ccc(O)c(O)c3)oc3cc(O)cc(O)c3c2=O)[C@H](O)[C@@H](O)[C@@H]1O	265 µmol/L	536 µmol/L	
42 µM				CCCCCCCCCCCCCCCCCC(=O)OC[C@H]1O[C@@H](Oc2c(-c3ccc(O)c(O)c3)oc3cc(O)cc(O)c3c2=O)[C@H](O)[C@@H](O)[C@@H]1O	310 µmol/L	622 µmol/L	
60.4 µM	32.1%	73.3%	80.6%	CCCCC/C=C\C/C=C\CCCCCCCC(=O)OC[C@H]1O[C@@H](Oc2c(-c3ccc(O)c(O)c3)oc3cc(O)cc(O)c3c2=O)[C@H](O)[C@@H](O)[C@@H]1O	491 µmol/L	340 µmol/L	
17.9 µM				O=c1c(O[C@@H]2O[C@H](CO)[C@@H](O)[C@H](O)[C@H]2O)c(-c2ccc(O)c(O)c2)oc2cc(O)cc(O)c12 [ISOQUERCETIN]	473 µmol/L	1500 µmol/L	
97.9 µM	55.8%	78.8%	85.5%	CC/C=C\C/C=C\C/C=C\CCCCCCCC(=O)OC[C@H]1O[C@@H](Oc2c(-c3ccc(O)c(O)c3)oc3cc(O)cc(O)c3c2=O)[C@H](O)[C@@H](O)[C@@H]1O	490 µmol/L	614 µmol/L	
1490 µM				O=C(CCc1ccc(O)cc1)c1c(O)cc(O)cc1O[C@@H]1O[C@H](CO)[C@@H](O)[C@H](O)[C@H]1O [PHLORIZIN]			120 µmol/L
